Tests used:
HL-60 [1] = assay: Inhibitory activity towards HL-60 cells at concentration of 100 uM; assay type: functional; details: Homo sapiens
Method in brief: (§1)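 Leukemia cells seeded at 150 000 cells/mL in RPMI-1640 with 10% FBS, 37 °C, 5% CO₂, 1 mL per well. NO donors added at culture initiation. Cells harvested at 72 h and washed twice in PBS. Viable cells counted by Trypan blue exclusion. IC50 calculated from the concentration–growth curve. Means ± SEM of at least three separate experiments.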

U-937 [2] = assay: Inhibitory activity towards U937 cells at concentration of 100 uM; assay type: functional; details: Homo sapiens; method in brief: as §1
HL-60 [3] = assay: Inhibitory activity towards HL-60 cells at 72 hours; assay type: functional, cell-based; details: Homo sapiens, HL-60, 72 h; method in brief: as §1
HL-60 [4] = assay: Within 24 hr at initial concentrations of 50 uM, apoptosis induction was evaluated in HL-60 cells; assay type: functional
Method in brief: (§2)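 Cells grown at 150 000 cells/mL in RPMI-1640 with 10% FBS, 37 °C, 5% CO₂, with compound added at culture start and read at 24 h. Cells washed in PBS and lysed in 0.2% NP40/5% BSA in PBS with propidium iodide and RNase A. Flow cytometry scored the low-DNA-content (apoptotic) fraction as percent of cells. Means ± SEM of ≥3 experiments.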

U-937 [5] = assay: Inhibitory activity towards U937 cells at 72 hours; assay type: functional, cell-based; details: Homo sapiens, U-937, 72 h; method in brief: as §1
U-937 [6] = assay: Within 24 hr at initial concentrations of 50 uM, apoptosis induction was evaluated in U937 cells; assay type: functional; method in brief: as §2

CCN(CC)/[N+]([O-])=N/OCCSC(C)=O
inhibition at 100 µM (HL-60 [1]): 90% | inhibition at 100 µM (U-937 [2]): 48%

CCN(CC)/[N+]([O-])=N/OCOC(C)=O
IC50 (HL-60 [3]): 8.3 µM | Apoptosis induction (HL-60 [4]): 50% | IC50 (U-937 [5]): 53 µM | Apoptosis induction (U-937 [6]): 35%

CCN(CC)/[N+]([O-])=N/O
IC50 (HL-60 [3]): > 600 µM

CC(=O)OCO/N=[N+](\[O-])N1CCCC1
IC50 (HL-60 [3]): 6.4 µM | Apoptosis induction (HL-60 [4]): 57% | IC50 (U-937 [5]): 53 µM | Apoptosis induction (U-937 [6]): 40%

[O-]/[N+](=N\O)N1CCCC1
IC50 (HL-60 [3]): > 600 µM

Source: ChEMBL document CHEMBL1133666, “Esterase-sensitive nitric oxide donors of the diazeniumdiolate family: in vitro antileukemic activity” (J Med Chem, 2000)
